Values after ≈ are worked out from the molar mass of the structure shown.
Columns and labels:
Candida albicans = assay: Antifungal activity against Candida albicans PTCC 5027 after 24 to 48 hrs by agar dilution method; type: functional
Procedure, shortened: (§1)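 Agar dilution on Sabouraud Dextrose Agar. Plates prepared in triplicate and incubated at 30 °C: yeasts about 24–48 h, moulds about 72 h, dermatophytes about 168 h. MIC taken as the lowest concentration with no growth, in µg/mL. Footnote states duplicate determinations.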

Saccharomyces cerevisiae = assay: Antifungal activity against Saccharomyces cerevisiae PTCC 5177 after 24 to 48 hrs by agar dilution method; type: functional; procedure, shortened: as §1
Aspergillus niger = assay: Antifungal activity against Aspergillus niger PTCC 5012 after 72 hrs by agar dilution method; type: functional; procedure, shortened: as §1
Microsporum = assay: Antifungal activity against Microsporum gypseum PTCC 5070 after 168 hrs by agar dilution method; type: functional; procedure, shortened: as §1
[1] = Cytotoxicity against mouse NIH/3T3 cells after 72 hrs by MTT colorimetric assay; type: cell-based; conditions: NIH3T3, 72 h
Procedure, shortened: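 NIH/3T3 cells in exponential growth were trypsinized and seeded at 5 × 10^4 cells/mL in complete medium. Serial dilutions were added, each in triplicate, with untreated cells as the viability control. After 72 h incubation, MTT (5 mg/mL solution) was added for 1 h. Medium was replaced with DMSO and absorbance read at 492 nm. IC50 was taken from dose-response curves against control; mean ± SD of triplicates.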

| SMILES | MIC (Candida albicans) | MIC (Saccharomyces cerevisiae) | MIC (Aspergillus niger) | MIC (Microsporum) | IC50 [1] |
| --- | --- | --- | --- | --- | --- |
| O=C(Cn1ccnc1)c1ccc(Cl)cc1O | 64 µg/mL (≈ 270 µM) | 0.25 µg/mL (≈ 1.06 µM) | 64 µg/mL (≈ 270 µM) | 32 µg/mL (≈ 135 µM) |  |
| COc1ccc(C(=O)Cn2ccnc2)c(O)c1 | 8 µg/mL (≈ 34.4 µM) | 0.25 µg/mL (≈ 1.08 µM) | 16 µg/mL (≈ 68.9 µM) | 8 µg/mL (≈ 34.4 µM) | 221 µg/mL (≈ 952 µM) |
| O=C(Cn1cncn1)c1ccccc1O | 64 µg/mL (≈ 315 µM) | 64 µg/mL (≈ 315 µM) | 32 µg/mL (≈ 157 µM) | 64 µg/mL (≈ 315 µM) |  |
| O=C(Cn1cncn1)c1ccc(Cl)cc1O | 32 µg/mL (≈ 135 µM) | 64 µg/mL (≈ 269 µM) | 16 µg/mL (≈ 67.3 µM) | 16 µg/mL (≈ 67.3 µM) |  |
| COc1ccc(C(=O)Cn2cncn2)c(O)c1 | 8 µg/mL (≈ 34.3 µM) | 8 µg/mL (≈ 34.3 µM) | 32 µg/mL (≈ 137 µM) | 16 µg/mL (≈ 68.6 µM) | 222 µg/mL (≈ 952 µM) |
| COc1ccc(C(=O)Cn2c[n+](N)cn2)c(O)c1.[Br-] | 2 µg/mL | 4 µg/mL | 16 µg/mL | 8 µg/mL | 254 µg/mL |
| O=C(Cn1c[n+](CC(=O)c2ccc(Cl)cc2O)cn1)c1ccc(Cl)cc1O.[Br-] | 32 µg/mL | 8 µg/mL | 64 µg/mL | 32 µg/mL |  |
| O=C(Cn1cnnc1)c1ccc(Cl)cc1O | 16 µg/mL (≈ 67.3 µM) | 16 µg/mL (≈ 67.3 µM) | 32 µg/mL (≈ 135 µM) | 64 µg/mL (≈ 269 µM) |  |
| N[n+]1cnn(CC(=O)c2ccccc2O)c1.[Br-] | 64 µg/mL | 32 µg/mL | 32 µg/mL | 32 µg/mL |  |
| O/N=C(\Cn1ccnc1)c1ccccc1O | 32 µg/mL (≈ 147 µM) | 32 µg/mL (≈ 147 µM) | 64 µg/mL (≈ 295 µM) | 64 µg/mL (≈ 295 µM) |  |
| O=C(Cn1ccnc1)c1ccccc1O | 64 µg/mL (≈ 316 µM) | 64 µg/mL (≈ 316 µM) | 64 µg/mL (≈ 316 µM) | 64 µg/mL (≈ 316 µM) |  |
| O=C(Cn1c[n+](CC(=O)c2ccccc2O)cn1)c1ccccc1O.[Br-] | 16 µg/mL | 1 µg/mL | 32 µg/mL | 16 µg/mL | 47 µg/mL |
| N[n+]1cnn(CC(=O)c2ccc(Cl)cc2O)c1.[Br-] | 4 µg/mL | 0.25 µg/mL | 32 µg/mL | 16 µg/mL | 370 µg/mL |
| O=C(Cn1cnnc1)c1ccccc1O | 32 µg/mL (≈ 157 µM) | 16 µg/mL (≈ 78.7 µM) | 16 µg/mL (≈ 78.7 µM) | 16 µg/mL (≈ 78.7 µM) |  |
| COc1ccc(C(=O)Cn2c[n+](CC(=O)c3ccc(OC)cc3O)cn2)c(O)c1.[Br-] | 8 µg/mL | 4 µg/mL | 16 µg/mL | 16 µg/mL | 98 µg/mL |
| OC(Cn1cncn1)(Cn1cncn1)c1ccc(F)cc1F [FLUCONAZOLE] | 8 µg/mL (≈ 26.1 µM) | 32 µg/mL (≈ 104 µM) | 32 µg/mL (≈ 104 µM) | 32 µg/mL (≈ 104 µM) | 387 µg/mL (≈ 1260 µM) |
| Clc1ccc(COC(Cn2ccnc2)c2ccc(Cl)cc2Cl)c(Cl)c1 (stereo not given) [MICONAZOLE] | 1 µg/mL (≈ 2.4 µM) | 1 µg/mL (≈ 2.4 µM) | 2 µg/mL (≈ 4.81 µM) | 8 µg/mL (≈ 19.2 µM) |  |
